In one test the test system is MCF7. Briefly: Cytotoxicity against human MCF7 cells after 24 hrs by MTT assay. To be noted: MCF7, 24 h. The class given is functional, cell-based. In outline:
(§1)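 MTT read-out: viable-cell mitochondrial dehydrogenase reduces tetrazolium to formazan, which is dissolved in DMSO and read at 570 nm. IC50 reported in μg/ml. Doxorubicin serves as positive control.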
For orientation: Tetrazolium assays rely on reduction of a dye to a coloured formazan, in cell work by metabolically active cells.

Test [1] in a line: Cytotoxicity against human IMR32 cells after 24 hrs by MTT assay. The class given is functional, cell-based. To be noted: IMR-32, 24 h. In outline: as §1
Test [2] is described as follows: Inhibition of alpha-glucosidase (unknown origin) using p-nitrophenyl-alpha-D-glucopyranoside as substrate assessed as p-nitrophenol formation incubated for 5 mins prior to substrate addition measured after 5 mins by spectrophotometry. In a few lines:
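Test samples (5 mg/mL DMSO stock) in 100 mM phosphate buffer pH 6.8 preincubated 5 min with yeast α-glucosidase (0.76 U/mL) or crude rat intestinal enzyme (supernatant of sonicated acetone powder in saline, centrifuged). Then 5 mM p-nitrophenyl-α-D-glucopyranoside added; p-nitrophenol read at 405 nm after 5 min. Sample blanks without substrate; DMSO controls. Inhibition = (1−B/A)×100. Triplicate; IC50 by regression of mean inhibition.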

The next test relates to HepG2. Briefly: Cytotoxicity against human HepG2 cells after 24 hrs by MTT assay. The settings on record: HepG2, 24 h. Format: functional, cell-based. In outline:
as §1

Values after ≈ are worked out from the molar mass of the structure shown.

As a reminder, the IC50 is the concentration that inhibits the measured activity by half.

Take `O=C1S/C(=C\c2ccc3c(c2)OCO3)C(=O)N1Cc1cn(-c2ccccc2Cl)nn1`: the half-maximal inhibitory concentration (IC50) in the test with MCF7 is 87 µg/mL (≈ 197 µM); in test [1] it was greater than 100 µg/mL; in test [2] it was 40 µg/mL (≈ 90.7 µM); in the test with HepG2, greater than 100 µg/mL.
For the molecule `C[C@H]1O[C@H](O[C@H]2[C@H](O)[C@@H](O)[C@@H](O[C@H]3[C@H](O)[C@@H](O)C(O)O[C@@H]3CO)O[C@@H]2CO)[C@H](O)[C@@H](O)[C@@H]1N[C@H]1C=C(CO)[C@@H](O)[C@H](O)[C@H]1O` (some centres not stated) [ACARBOSE], the concentration for half-maximal inhibition (IC50) in test [2] came out at 12.5 µg/mL (≈ 19.4 µM).
Turning to `CC(C)c1ccc(-n2cc(CN3C(=O)S/C(=C\c4ccc5c(c4)OCO5)C3=O)nn2)cc1`, the IC50 in the test on MCF7 stood at 78 µg/mL (≈ 174 µM); in test [1], 97.5 µg/mL (≈ 217 µM); in test [2], 0.3 µg/mL (≈ 0.669 µM); in the test on HepG2, 66 µg/mL (≈ 147 µM).
As to `O=C1S/C(=C\c2ccc3c(c2)OCO3)C(=O)N1Cc1cn(-c2ccc(Cl)c(F)c2)nn1`, the half-inhibitory concentration (IC50) (in the test with MCF7; in test [1]; in test [2]; in the test on HepG2) was greater than 100 µg/mL each time.
Take `CCCCCCn1cc(CN2C(=O)S/C(=C\c3ccc4c(c3)OCO4)C2=O)nn1`: the concentration for half-maximal inhibition (IC50) is 43 µg/mL (≈ 104 µM) with MCF7, 77.6 µg/mL (≈ 187 µM) in test [1], greater than 100 µg/mL in test [2] and 67 µg/mL (≈ 162 µM) with HepG2.
Take `Cc1ccc(-n2cc(CN3C(=O)S/C(=C\c4ccc5c(c4)OCO5)C3=O)nn2)cc1`: the IC50 in the test with MCF7 was greater than 100 µg/mL; in test [1], greater than 100 µg/mL; in test [2], 75.5 µg/mL (≈ 180 µM); in the test with HepG2, greater than 100 µg/mL.
In the case of `O=C1S/C(=C\c2ccc3c(c2)OCO3)C(=O)N1Cc1cn(CCc2ccccc2)nn1`, the IC50 in the test on MCF7 worked out at 30 µg/mL (≈ 69 µM); in test [1], 52.6 µg/mL (≈ 121 µM); in test [2], 0.3 µg/mL (≈ 0.69 µM); in the test with HepG2, 31 µg/mL (≈ 71.4 µM).
For `COc1cccc2c1C(=O)c1c(O)c3c(c(O)c1C2=O)C[C@@](O)(C(=O)CO)C[C@@H]3O[C@H]1C[C@H](N)[C@H](O)[C@H](C)O1` [DOXORUBICIN], the concentration for half-maximal inhibition (IC50) worked out at 0.8 µg/mL (≈ 1.47 µM) in test [1] and 0.6 µg/mL (≈ 1.1 µM) in the test with HepG2.
Consider `O=C1S/C(=C\c2ccc3c(c2)OCO3)C(=O)N1Cc1cn(-c2ccccc2[N+](=O)[O-])nn1`, for which the IC50 in the test on MCF7 was greater than 100 µg/mL; in test [1], greater than 100 µg/mL; in test [2] it was 0.1 µg/mL (≈ 0.222 µM); in the test with HepG2, greater than 100 µg/mL.
Consider `O=C1S/C(=C\c2ccc3c(c2)OCO3)C(=O)N1Cc1cn(-c2ccc(F)cc2)nn1`, for which the IC50 in the test on MCF7 was 96.2 µg/mL (≈ 227 µM); in test [1], greater than 100 µg/mL; in test [2], greater than 100 µg/mL; with HepG2, greater than 100 µg/mL.
With `COc1ccc(C)cc1-n1cc(CN2C(=O)S/C(=C\c3ccc4c(c3)OCO4)C2=O)nn1`, the IC50 in the test with MCF7 is 34 µg/mL (≈ 75.5 µM); in test [1] it was 52.6 µg/mL (≈ 117 µM); in test [2], greater than 100 µg/mL; in the test on HepG2, 45 µg/mL (≈ 99.9 µM).
The corresponding values for `O=C1S/C(=C\c2ccc3c(c2)OCO3)C(=O)N1Cc1cn(-c2ccc(Cl)cc2)nn1` are greater than 100 µg/mL, greater than 100 µg/mL, 33.6 µg/mL (≈ 76.2 µM) and greater than 100 µg/mL.
With `O=C1S/C(=C\c2ccc3c(c2)OCO3)C(=O)N1Cc1cn(-c2ccc(F)c(F)c2)nn1`, the IC50 (in the test on MCF7; in test [1]; in test [2]; with HepG2) was greater than 100 µg/mL each time.

The values are drawn from ChEMBL document CHEMBL3085625, “Synthesis, biological evaluation and molecular modeling studies of some novel thiazolidinediones with triazole ring” (Eur J Med Chem, 2013).
